Columns and labels:
[1] = AUC (0 to infinity) in patient with moderate renal impairment at 400 mg, po administered as single dose; assay type: ADME, organism-based; parameters: dose 400 mg, time infinity, route oral; details: human, plasma
Method in brief: (§1)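 Single oral telbivudine dose. Heparinized blood was drawn predose and up to 48 h postdose, with extra paired dialyzer samples for predialysis dosing. Plasma was stored at –20°C and assayed by validated HPLC-MS/MS (LLOQ 10 ng/ml, range 10–5,000 ng/ml). Noncompartmental analysis: AUC0-t by linear trapezoidal rule to last measurable concentration; AUC0-∞ = AUC0-t + Ct/kel.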

[2] = Elimination half life in patient with severe renal impairment at 200 mg, po administered as single dose; assay type: ADME, organism-based; details: human, in vivo, read-out: beta t1/2 (converted)
Method in brief: (§2)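 Half-lives came from noncompartmental analysis of plasma LC-MS/MS concentrations over 48 h after a single oral dose. Terminal and initial-decline t1/2 were calculated as 0.693/k, with each rate constant derived by stripping and linear regression.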

[3] = AUC (0 to t) in patient with mild renal impairment at 600 mg, po administered as single dose; assay type: ADME, organism-based; details: human, plasma; method in brief: as §1
[4] = Tmax in patient with severe renal impairment at 200 mg, po administered as single dose; assay type: ADME, organism-based; details: human, in vivo
Method in brief: (§3)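 Single oral dose. Plasma was frozen at –20°C. Assay by validated HPLC-MS/MS (LLOQ 10 ng/ml, calibration 10–5,000 ng/ml, m/z 243.0→127.1). Tmax was read directly from the concentration-time data, with noncompartmental analysis.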

[5] = Renal clearance in patient with mild renal impairment at 600 mg, po administered as single dose; assay type: ADME, organism-based, Kidney; details: human, in vivo, read-out: CL_renal (converted)
Method in brief: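 Renal clearance = Au0-t/AUC0-t, where Au0-t is the cumulative unchanged drug in urine collected over 0–48 h. Plasma and urine were assayed by validated HPLC-MS/MS after a single oral dose.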

[6] = AUC (0 to t) in human with normal renal function at 600 mg, po administered as single dose; assay type: ADME, organism-based; details: plasma; method in brief: as §1
[7] = AUC (0 to t) in patient with end-stage renal disease at 200 mg, po administered as two single doses within 2 hrs of after completion of dialysis separated by 1 week washout period; assay type: ADME, organism-based; details: human, plasma; method in brief: as §1
[8] = AUC (0 to t) in patient with end-stage renal disease at 200 mg, po disease as two single doses 2 hrs before dialysis separated by 1 week washout period; assay type: ADME, organism-based; details: human, plasma; method in brief: as §1
[9] = Tmax in patient with mild renal impairment at 600 mg, po administered as single dose; assay type: ADME, organism-based; details: human, in vivo; method in brief: as §3
[10] = Initial decline half life in human with normal renal function at 600 mg, po administered as single dose; assay type: ADME, organism-based; details: in vivo, read-out: alphat1/2 (converted); method in brief: as §2
Homo sapiens [11] = test: AUC (0 to infinity) in human with normal renal function at 600 mg, po administered as single dose; assay type: ADME, organism-based, Plasma; parameters: dose 600 mg, route oral, time infinity; details: in vivo; method in brief: as §1
[12] = Cmax in patient with mild renal impairment at 600 mg, po administered as single dose; assay type: ADME, organism-based; parameters: dose 600 mg, route oral; details: human, in vivo
Method in brief: (§4)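 Plasma telbivudine after one oral dose, sampled predose through 48 h and quantified by validated LC-MS/MS (LLOQ 10 ng/ml, transition 243.0→127.1 m/z). Cmax was read directly from the observed concentration-time data.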

[13] = AUC (0 to infinity) in patient with end-stage renal disease at 200 mg, po administered as two single doses 2 hrs before dialysis separated by 1 week washout period; assay type: ADME, organism-based; parameters: dose 200 mg, route oral, time infinity; details: human, plasma; method in brief: as §1
[14] = Cmax in patient with moderate renal impairment at 400 mg, po administered as single dose; assay type: ADME, organism-based; parameters: dose 400 mg, route oral; details: human, in vivo; method in brief: as §4
[15] = Mean cumulative urine excretion level in patient with mild renal impairment at 600 mg, po administered as single dose; assay type: ADME, organism-based; details: human, read-out: Activity
Method in brief: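 Urine collected at –2 to 0 h predose and at 0–4, 4–8, 8–12, 12–24 and 24–48 h after a single oral dose. Unchanged telbivudine measured by validated HPLC-MS/MS (LLOQ 30 ng/ml, calibration 30–5,000 ng/ml), and amounts were summed cumulatively.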

[16] = Terminal half life in healthy human at 200 to 800 mg/day administered as single dose; assay type: ADME, organism-based; details: in vivo, read-out: beta t1/2 (converted)
Homo sapiens [17] = test: Dialytic clearance in patient with end-stage renal disease at 200 mg, po administered as single dose 2 hrs before dialysis; assay type: ADME, organism-based; details: in vivo
Method in brief: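 Dose given 2 h before a 3.5–4 h hemodialysis session. Paired pre- and postdialyzer plasma samples were taken at start, mid and end of dialysis. CLHD = [(QA×CA) – (QV×CV)]/CA, where QA and QV are dialyzer inflow and outflow blood rates and CA and CV are the paired concentrations.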

[18] = Tmax in human with normal renal function at 600 mg, po administered as single dose; assay type: ADME, organism-based; details: in vivo; method in brief: as §3
[19] = Plasma clearance in human with normal renal function; assay type: ADME, organism-based
[20] = Plasma clearance in patient with severe renal impairment at 200 mg, po administered as single dose; assay type: ADME, organism-based; details: human
Method in brief: (§5)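 Apparent total oral plasma clearance (CL/F) = dose/AUC0-∞. AUC was obtained noncompartmentally from plasma LC-MS/MS concentrations sampled up to 48 h after a single oral dose.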

[21] = Renal clearance in patient with severe renal impairment at 200 mg, po administered as single dose; assay type: ADME, organism-based, Kidney; details: human, in vivo, read-out: CL_renal (converted)
Method in brief: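 Single oral dose. Urine was collected at –2–0 h and over 0–4, 4–8, 8–12, 12–24 and 24–48 h; plasma was sampled over 48 h. Both matrices were assayed by HPLC-MS/MS (urine LLOQ 30 ng/ml, plasma LLOQ 10 ng/ml). Renal clearance = cumulative urinary unchanged drug (Au0-t) / AUC0-t, with AUC by the linear trapezoidal rule.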

[22] = AUC (0 to t) in patient with severe renal impairment at 200 mg, po administered as single dose; assay type: ADME, organism-based; details: human, plasma; method in brief: as §1
Homo sapiens [23] = test: Plasma clearance in human with normal renal function at 600 mg, po administered as single dose; assay type: ADME, organism-based; details: in vivo; method in brief: as §5
[24] = Tmax in patient with end-stage renal disease at 200 mg, po administered as two single doses within 2 hrs of after completion of dialysis separated by 1 week washout period; assay type: ADME, organism-based; details: human, in vivo; method in brief: as §3
[25] = Plasma clearance in patient with moderate renal impairment at 400 mg, po administered as single dose; assay type: ADME, organism-based; details: human; method in brief: as §5
HepG2 = test: Cmax for Telbivudine triphosphate in HepG2 cells after 10 uM Telbivudine treatment; assay type: ADME, cell-based; details: human, hepg2, 10 µM; read-out: Cmax_triphosphate
[26] = Oral bioavailability in human with normal renal function; assay type: ADME, organism-based; details: in vivo
[27] = Plasma clearance in patient with end-stage renal disease at 200 mg, po administered as two single doses within 2 hrs of after completion of dialysis separated by 1 week washout period; assay type: ADME, organism-based; details: human; method in brief: as §5

Q: What does the source list for Cc1cn([C@@H]2C[C@@H](O)[C@H](CO)O2)c(=O)[nH]c1=O [TELBIVUDINE]?
A: AUC(0-inf) [1]: 36000 ng·h/mL; half-life [2]: 32.9 h; AUC(0-t) [3]: 29200 ng·h/mL; Tmax [4]: 4 h; CL renal [5]: 83.3 mL/min; AUC(0-t) [6]: 26500 ng·h/mL; AUC(0-t) [7]: 41800 ng·h/mL; AUC(0-t) [8]: 26500 ng·h/mL; Tmax [9]: 4 h; half-life [10]: 2.32 h; AUC (Homo sapiens [11]): 28500 ng·h/mL; Cmax [12]: 3200 ng/mL; AUC(0-inf) [13]: 43400 ng·h/mL; Cmax [14]: 2800 ng/mL; dose excreted [15]: 23.6%; half-life [16]: 40 h; CL (Homo sapiens [17]): 13.3 L/h; Tmax [18]: 4 h; clearance [19]: 200 mL/min; CL/F [20]: 118 mL/min; CL renal [21]: 11.7 mL/min; AUC(0-t) [22]: 25300 ng·h/mL; CL (Homo sapiens [23]): 7.6 L/h; Tmax [24]: 3.5 h; CL/F [25]: 227 mL/min; Cmax (HepG2): 30 µM; bioavailability [26]: 52%; CL/F [27]: 60 mL/min

From ChEMBL document CHEMBL1153546, “Pharmacokinetics of telbivudine in subjects with various degrees of renal impairment” (Antimicrob Agents Chemother, 2007)
